Data as given in ChEMBL document CHEMBL4393678, “Novel Tetrahydroquinazolinamines as Selective Histamine 3 Receptor Antagonists for the Treatment of Obesity” (J Med Chem, 2019).
Calls of active or inactive are those of the source. The rule behind the calls is not given here.

Key:
Histamine H2 receptor = Histamine H2 receptor (Homo sapiens, UniProt P25021); test: Agonist activity at recombinant human Gs-coupled H2 receptor expressed in HEK293T cells assessed as inhibition of forskolin-stimulated cAMP accumulation preincubated for 10 to 15 followed by forskolin-stimulation by Glo-sensor assay; format: functional, cell-based
Chain of Histamine H2 receptor (P25021 whole entry): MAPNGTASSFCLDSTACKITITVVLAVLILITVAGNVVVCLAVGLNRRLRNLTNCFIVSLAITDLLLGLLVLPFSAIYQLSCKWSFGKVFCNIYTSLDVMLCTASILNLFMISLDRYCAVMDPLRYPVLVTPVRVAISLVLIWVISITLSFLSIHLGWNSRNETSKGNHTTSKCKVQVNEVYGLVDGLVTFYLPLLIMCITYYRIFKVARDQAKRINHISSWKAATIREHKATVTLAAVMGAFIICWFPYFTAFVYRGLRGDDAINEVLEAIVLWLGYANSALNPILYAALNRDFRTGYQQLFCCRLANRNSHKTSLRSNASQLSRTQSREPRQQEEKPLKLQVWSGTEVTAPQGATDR

[1] = molecular target: D(2) dopamine receptor (Homo sapiens) (UniProt P14416); test: Antagonist activity at Gi-coupled D2 receptor (unknown origin) expressed in HEK293T cells assessed as reduction in […] inhibition of forskolin-stimulated cAMP accumulation preincubated for 10 to 15 followed by […] for 10 mins and subsequent forskolin-stimulation by Glo-sensor assay; format: functional, cell-based
Chain of D(2) dopamine receptor (Homo sapiens) (P14416 whole entry): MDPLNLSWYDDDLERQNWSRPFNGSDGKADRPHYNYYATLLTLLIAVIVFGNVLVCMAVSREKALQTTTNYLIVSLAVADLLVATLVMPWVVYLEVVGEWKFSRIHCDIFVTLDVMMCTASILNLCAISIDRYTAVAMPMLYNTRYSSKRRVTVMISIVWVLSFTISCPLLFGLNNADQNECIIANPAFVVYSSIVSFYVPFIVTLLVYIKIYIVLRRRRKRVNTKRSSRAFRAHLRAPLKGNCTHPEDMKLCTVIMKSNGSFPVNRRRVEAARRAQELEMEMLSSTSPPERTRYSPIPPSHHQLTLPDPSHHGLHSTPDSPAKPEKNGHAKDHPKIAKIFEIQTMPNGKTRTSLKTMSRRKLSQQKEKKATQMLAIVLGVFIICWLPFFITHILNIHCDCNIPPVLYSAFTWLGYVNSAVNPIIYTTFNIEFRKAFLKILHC

[2] = molecular target: T1, D(4) dopamine receptor (Homo sapiens) (UniProt P21917); test: Antagonist activity at D4 receptor (unknown origin)
T1 sequence (whole entry): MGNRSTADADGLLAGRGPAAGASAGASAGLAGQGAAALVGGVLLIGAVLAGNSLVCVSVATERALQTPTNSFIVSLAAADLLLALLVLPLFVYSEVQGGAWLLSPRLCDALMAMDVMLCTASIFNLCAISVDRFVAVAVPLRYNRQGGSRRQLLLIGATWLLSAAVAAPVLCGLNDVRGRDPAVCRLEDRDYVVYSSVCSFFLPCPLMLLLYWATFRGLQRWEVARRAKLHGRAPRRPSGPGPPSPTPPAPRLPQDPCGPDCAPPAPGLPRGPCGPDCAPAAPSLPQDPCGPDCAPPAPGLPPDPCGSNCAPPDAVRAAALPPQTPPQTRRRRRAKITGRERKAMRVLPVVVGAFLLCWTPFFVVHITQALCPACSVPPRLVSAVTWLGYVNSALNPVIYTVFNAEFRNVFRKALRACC

[3] = molecular target: Free fatty acid receptor 1 (Homo sapiens) (UniProt O14842); test: Antagonist activity at GPR40 (unknown origin) expressed in HEK293 cells harboring luc2P/NFAT-RE plasmid at 10 uM after 6 to 8 hrs by luciferase reporter gene assay; format: cell-based
Chain of Free fatty acid receptor 1 (Homo sapiens) (O14842 whole entry): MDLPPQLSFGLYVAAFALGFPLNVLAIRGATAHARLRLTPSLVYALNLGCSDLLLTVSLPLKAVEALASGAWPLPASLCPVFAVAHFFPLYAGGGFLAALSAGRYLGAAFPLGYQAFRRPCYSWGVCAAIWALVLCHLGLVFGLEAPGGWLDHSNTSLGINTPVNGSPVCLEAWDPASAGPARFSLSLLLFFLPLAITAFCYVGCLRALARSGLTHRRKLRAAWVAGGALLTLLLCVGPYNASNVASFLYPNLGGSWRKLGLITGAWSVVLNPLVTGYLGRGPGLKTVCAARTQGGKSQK
Procedure, shortened: (§1)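 NFAT-RE luciferase assay in HEK293T cells transiently co-transfected with luc2P/NFAT-RE plasmid and receptor plasmid. Cells plated in DMEM and incubated overnight at 37 °C, 5% CO₂. Compounds and reference ligands applied for 6-8 h. Luciferase read after adding Bright-Glo substrate (1 mg/ml final).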

[4] = Apparent volume of distribution in C57BL/6J mouse serum at 20 mg/kg, po by LC-MS/MS analysis; format: ADME, organism-based
Procedure, shortened: (§2)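 Male C57BL/6J mice (6-8 weeks, 20 ± 5 g) fasted overnight (12-16 h) got a single 20 mg/kg oral dose as 2.5 mg/mL suspension in 1% w/v gum acacia; n=5 per time point. Serum and brain (PBS homogenate 1:6 w/v) sampled up to 24 h. Parent and demethylated metabolite quantified by LC-MS/MS after liquid-liquid extraction (C18, MRM, phenacetin internal standard; linear 0.25-200 ng/mL). Two-compartment open model fit.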

[5] = Half life in C57BL/6J mouse brain at 20 mg/kg, po by LC-MS/MS analysis; format: ADME, organism-based; procedure, shortened: as §2
[6] = Half life in C57BL/6J mouse brain assessed as 4-(2-Amino-8-methyl-5,6,7,8-tetrahydroquinazolin-4-yl)phenol level at 20 mg/kg, po by LC-MS/MS analysis; format: ADME, organism-based; conditions: in vivo; procedure, shortened: as §2
[7] = Ratio of AUClast in C57BL/6J mouse brain to AUClast in C57BL/6J mouse serum; format: ADME
Procedure, shortened: (§3)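 Male C57BL/6J mice (6–8 weeks) were fasted 12–16 h, then given a single oral dose of 20 mg/kg as a 2.5 mg/mL suspension in 1% gum acacia/water (n=5 per time point). Serum and brain (homogenised 1:6 in PBS) were sampled up to 24 h. Parent and demethylated metabolite were measured by LC-MS/MS (range 0.25–200 ng/mL). AUC ran to the last observation.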

[8] = Ratio of AUClast in C57BL/6J mouse serum assessed as 4-(2-Amino-8-methyl-5,6,7,8-tetrahydroquinazolin-4-yl)phenol level to AUClast in C57BL/6J mouse serum; format: ADME; procedure, shortened: as §3
Mus musculus [9] = test: Anti-obesity activity in high fat diet-induced obese C57BL/6J mouse model assessed as reduction in body weight at 10 to 20 mg/kg, po; format: functional, organism-based; conditions: TDE = time-dependent effect
Mus musculus [10] = test: In vivo antagonist activity at H3R in 12 hrs fasted db/db-induced obese C57BL/6J mouse model assessed as increase in c-FOS expression in para-ventricular nucleus of hypothalamus at 20 mg/kg, ip measured after 90 mins by immunohistochemistry-based fluorescence assay; format: functional, organism-based
[11] = Toxicity in lean C57BL/6J mouse assessed as change in body fat mass at 10 to 20 mg/kg, po measured after 6 weeks; format: organism-based; conditions: in vivo, 1008 h
Mus musculus [12] = test: Anti-obesity activity in high fat diet-induced obese C57BL/6J mouse model assessed as change in blood TG level at 10 to 20 mg/kg, po measured after 6 weeks; format: functional, organism-based
Procedure, shortened: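 At the end of treatment (six weeks HFD, four weeks db/db), mice euthanized with avertin 350 mg/kg. Blood taken by cardiac puncture into 3.8% sodium citrate. Plasma separated at 4000 rpm and stored at -80 °C. TG, TC, HDLc and LDLc measured on a bio-analyzer.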

Mus musculus [13] = test: Anti-obesity activity in 16 hrs fasted db/db-induced obese […] mouse model assessed as reduction in body weight at 20 mg/kg, po measured after 4 weeks; format: functional, organism-based
[14] = molecular target: T2, 5-hydroxytryptamine receptor 2C (Homo sapiens) (UniProt P28335); test: Agonist activity at 5HT2CR (unknown origin) expressed in HEK293 cells harboring luc2P/NFAT-RE plasmid at 10 uM after 6 to 8 hrs by luciferase reporter gene assay; format: cell-based; procedure, shortened: as §1
T2 sequence (whole entry): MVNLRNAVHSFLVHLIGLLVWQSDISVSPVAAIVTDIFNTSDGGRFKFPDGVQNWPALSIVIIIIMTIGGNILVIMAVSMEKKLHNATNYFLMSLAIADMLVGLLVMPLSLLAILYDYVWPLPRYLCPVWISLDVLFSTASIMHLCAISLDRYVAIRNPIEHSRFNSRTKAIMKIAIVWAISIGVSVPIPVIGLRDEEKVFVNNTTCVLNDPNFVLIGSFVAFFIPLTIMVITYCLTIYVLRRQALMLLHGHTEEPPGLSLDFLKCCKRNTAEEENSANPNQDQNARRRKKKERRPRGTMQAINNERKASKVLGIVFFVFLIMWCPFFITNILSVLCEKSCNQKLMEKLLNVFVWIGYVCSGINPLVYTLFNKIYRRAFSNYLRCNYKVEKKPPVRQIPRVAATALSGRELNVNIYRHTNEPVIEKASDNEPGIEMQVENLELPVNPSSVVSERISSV

## COc1ccc(-c2nc(N)nc3c2CCCC3C)cc1 (racemic)
Histamine H2 receptor
  EC50: Not Active
  INH: > 10 µM
[1]
  inhibition: inactive
[2]
  inhibition: inactive
[3]
  inhibition: inactive
[4]
  Vd/F: 28.5 L/kg
[5]
  half-life: 1.1 h
[6]
  t1/2: 1.2 h
[7]
  Ratio AUC: 16.2%
[8]
  Ratio AUC: 85.8%
Mus musculus [9]
  Activity: Tde
Mus musculus [10]
  Activity: Active
[11]
  Activity: Non-Toxic
Mus musculus [12]
  Activity: inactive
Mus musculus [13]
  Activity: Active
[14]
  inhibition: inactive
